Assay results published in PMC10962727 (PNAS Nexus, 2024).

Columns and labels:
MST1 [1] = molecular target: T1, MST1 (Homo sapiens, UniProt Q13043); experiment: MST1 inhibition; assay type: biochemical; conditions: vs neratinib
T1 sequence (Q13043 1-487): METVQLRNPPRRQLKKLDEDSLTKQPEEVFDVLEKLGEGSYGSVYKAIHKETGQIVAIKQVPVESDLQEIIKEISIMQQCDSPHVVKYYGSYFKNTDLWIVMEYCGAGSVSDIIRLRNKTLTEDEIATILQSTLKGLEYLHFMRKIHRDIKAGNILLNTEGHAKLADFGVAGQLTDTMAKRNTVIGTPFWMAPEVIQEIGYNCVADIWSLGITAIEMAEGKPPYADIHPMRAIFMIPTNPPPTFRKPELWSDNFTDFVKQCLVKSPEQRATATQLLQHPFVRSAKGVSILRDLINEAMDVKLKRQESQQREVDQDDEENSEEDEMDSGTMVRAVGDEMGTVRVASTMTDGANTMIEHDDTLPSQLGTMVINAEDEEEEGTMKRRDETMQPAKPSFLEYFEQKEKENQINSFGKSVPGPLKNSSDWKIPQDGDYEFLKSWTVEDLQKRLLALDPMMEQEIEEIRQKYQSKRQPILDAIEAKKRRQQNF

EGFR = EGFR (Homo sapiens, UniProt P00533); experiment: EGFR inhibition; assay type: biochemical
MST1/2 = conditions: cited from earlier work
MST1 [2] = molecular target: T1, MST1; conditions: high-throughput MST1 inhibition screen ref 16, 17; cited from earlier work
Pharmacokinetics in mice = assay type: in vivo; conditions: female, CD1, mouse, plasma, po, 20 mg/kg
Method in brief: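 Female CD1 mice and male beagle dogs received test compound orally in 0.5% methylcellulose:0.5% Tween-80 or intravenously in saline, both at 5 mL/kg. After oral dosing, plasma concentrations were measured at 30 min, 1 h, 3 h, 8 h and 24 h.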

EGFR, sequence (P00533 25-1210): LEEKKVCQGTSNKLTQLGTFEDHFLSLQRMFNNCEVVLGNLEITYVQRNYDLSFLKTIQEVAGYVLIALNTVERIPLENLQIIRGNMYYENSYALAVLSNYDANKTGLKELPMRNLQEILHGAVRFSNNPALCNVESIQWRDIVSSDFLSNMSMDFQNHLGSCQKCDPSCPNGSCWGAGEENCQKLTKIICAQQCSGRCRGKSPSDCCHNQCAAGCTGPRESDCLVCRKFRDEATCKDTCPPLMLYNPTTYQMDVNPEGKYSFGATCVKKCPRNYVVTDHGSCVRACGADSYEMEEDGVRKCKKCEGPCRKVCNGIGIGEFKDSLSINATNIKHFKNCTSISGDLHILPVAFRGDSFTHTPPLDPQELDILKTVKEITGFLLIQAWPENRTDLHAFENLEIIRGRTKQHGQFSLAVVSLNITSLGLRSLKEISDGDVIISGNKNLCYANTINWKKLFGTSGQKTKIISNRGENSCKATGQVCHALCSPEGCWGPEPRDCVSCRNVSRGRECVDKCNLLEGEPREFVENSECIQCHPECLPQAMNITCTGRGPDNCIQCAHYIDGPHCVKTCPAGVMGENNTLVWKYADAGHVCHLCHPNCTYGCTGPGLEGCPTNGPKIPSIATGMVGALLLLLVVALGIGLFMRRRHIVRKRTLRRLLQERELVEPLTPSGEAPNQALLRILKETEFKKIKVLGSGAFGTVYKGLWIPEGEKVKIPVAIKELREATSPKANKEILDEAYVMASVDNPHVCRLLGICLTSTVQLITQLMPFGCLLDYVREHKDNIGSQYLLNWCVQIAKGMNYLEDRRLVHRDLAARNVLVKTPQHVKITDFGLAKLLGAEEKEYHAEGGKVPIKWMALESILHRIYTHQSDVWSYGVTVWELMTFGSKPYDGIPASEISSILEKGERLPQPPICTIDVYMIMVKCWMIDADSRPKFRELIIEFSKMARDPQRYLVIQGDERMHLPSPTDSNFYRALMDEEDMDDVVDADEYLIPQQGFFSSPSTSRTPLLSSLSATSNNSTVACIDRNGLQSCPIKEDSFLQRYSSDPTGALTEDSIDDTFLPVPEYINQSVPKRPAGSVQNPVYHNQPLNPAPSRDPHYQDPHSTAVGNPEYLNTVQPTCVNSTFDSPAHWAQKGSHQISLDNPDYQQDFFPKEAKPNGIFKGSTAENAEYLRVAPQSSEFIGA

## CCOc1cc2ncc(C#N)c(Nc3ccc(OCc4ccccn4)c(Cl)c3)c2cc1NC(=O)CCCN(C)C [mBNB885]
MST1 [1]
  MST1 activity (in words): preserved MST1 activity
EGFR; compared with preceding/parent compound
  fold reduction in potency toward EGFR / EGFR inhibition: 5 fold
EGFR; read-out: EGFR IC50
  IC50: 1.42 nM

## XMU-MP-1
MST1/2
  MST1/2 inhibition (in words): selective MST1/2 inhibition

## CCOc1cc2ncc(C#N)c(Nc3ccc(OCc4ccccn4)c(Cl)c3)c2cc1NC(=O)/C=C/CN(C)C [Neratinib]
MST1 [2]
  MST1 inhibitory activity (in words): high MST1 inhibitory activity
Pharmacokinetics in mice
  AUC(0-t): 3120 ng·h/mL
  Cmax: 342 ± 152 ng/mL
  MRT: 5.4 ± 1.3 h
  Tmax: 4 ± 3 h
